Laboratory results published in ChEMBL document CHEMBL3352590, “How a β-D-glucoside side chain enhances binding affinity to thrombin of inhibitors bearing 2-chlorothiophene as P1 moiety: crystallography, fragment deconstruction study, and evaluation of antithrombotic properties” (J Med Chem, 2014).
Converted amounts (≈) assume the structure as drawn. The source made the active and inactive calls. No cut-off for these calls is given here.

Columns and labels:
[1] = molecular target: T1, Coagulation factor X (Homo sapiens, UniProt P00742); experiment: Inhibition of human factor10a assessed as reduction in hydrolysis of chromogenic substrate S-2765 by Cheng-Prusoff equation analysis
T1 sequence (P00742 41-179 limits assumed): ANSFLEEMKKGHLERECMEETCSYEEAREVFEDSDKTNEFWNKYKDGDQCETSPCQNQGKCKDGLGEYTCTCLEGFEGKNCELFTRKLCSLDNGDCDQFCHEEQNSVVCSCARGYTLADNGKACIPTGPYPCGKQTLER
T1 sequence (P00742 235-488 limits assumed): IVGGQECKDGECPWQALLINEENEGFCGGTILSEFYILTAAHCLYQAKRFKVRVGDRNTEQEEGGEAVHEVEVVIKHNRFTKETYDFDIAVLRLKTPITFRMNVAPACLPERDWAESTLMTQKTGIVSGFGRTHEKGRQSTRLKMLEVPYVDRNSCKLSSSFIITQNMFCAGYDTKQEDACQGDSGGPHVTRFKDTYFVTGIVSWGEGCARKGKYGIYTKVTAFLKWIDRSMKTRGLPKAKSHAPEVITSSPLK
Summary of the method: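 Chromogenic assay at pH 8: 2 nM human fXa with 0.04 mM S-2765, or 0.41 U/mL bovine thrombin with 0.05 mM S-2238 (final). Enzyme preincubated with inhibitor (0.01−100 nM or 0.01−100 μM, ≤1% DMSO); substrate added, A405 followed 5 min.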

[2] = molecular target: T2, Prothrombin (Bos taurus, UniProt P00735); experiment: Inhibition of bovine thrombin assessed as reduction in hydrolysis of chromogenic substrate S-2238 by Cheng-Prusoff equation analysis
[3] = system: Plasma; experiment: Anticoagulant activity in recombinant tissue factor and procoagulant phospholipids-stimulated human citrated plasma assessed as inhibition of thrombin peak by fluorometry based calibrated automated thrombography; type: functional, cell-free
Summary of the method: (§1)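 Pooled citrated human plasma spiked with test compounds at 0.01−10 μM or vehicle; 80 μL plasma incubated 10 min at 37 °C; thrombin generation triggered by low tissue factor, phospholipids and calcium. Lag-time, thrombin peak and endogenous thrombin potential (area under curve) read by calibrated automated thrombography and expressed as percent of vehicle control.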

[4] = system: Plasma; experiment: Anticoagulant activity in recombinant tissue factor and procoagulant phospholipids-stimulated human citrated plasma assessed as reduction in endogenous thrombin potential by fluorometry based calibrated automated thrombography; type: functional, cell-free; summary of the method: as §1
[5] = system: Plasma; experiment: Profibrinolytic activity in tissue factor-induced human plasma exposed to exogenous tissue plasminogen activator assessed as time needed to lyse 50% fibrin clot by turbidimetric assay; type: functional, cell-free
Summary of the method: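 Turbidimetric clot lysis at 37 °C: citrated human plasma spiked with compound or vehicle, plus phospholipids, t-PA (40 ng/mL stock), Tris-NaCl pH 7.4 and TF; clotting started with CaCl2. A405 read each minute for 3 h; lysis time from clot formation to midpoint of turbid-to-clear transition, as percent of vehicle; three independent plasma samples.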

[6] = molecular target: T1, Coagulation factor X; experiment: Inhibition of human factor10a assessed as reduction in hydrolysis of chromogenic substrate S-2765 at 1 mM by Cheng-Prusoff equation analysis
[7] = molecular target: Prothrombin (Bos taurus) (UniProt P00735); experiment: Inhibition of bovine thrombin assessed as reduction in hydrolysis of chromogenic substrate S-2238 at 1 mM by Cheng-Prusoff equation analysis
[8] = molecular target: T1, Coagulation factor X; experiment: Inhibition of human factor10a assessed as reduction in hydrolysis of chromogenic substrate S-2765 by Lineweaver-Burk analysis
Summary of the method: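 Human fXa fixed at 2 nM, S-2765 varied 25−200 μM, without or with inhibitor at four concentrations, pH 8, A405 initial rates; Lineweaver−Burk (1/v vs 1/[S]) plots used to assign inhibition type.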

[9] = Aqueous solubility in pH 7.4 0.05 M phosphate buffer by HPLC method; type: physicochemical
Summary of the method: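 Excess solid (4−10 mg) in 0.05 M phosphate buffer pH 7.4 with 0.15 M KCl, shaken 1 h at 25 °C, then 15 min unshaken. Supernatant filtered and quantified by C18 HPLC (MeOH/0.05 M phosphate pH 4.5, UV 288 nm) against calibration curves of peak area.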

[10] = Lipophilicity, logKw of the compound by RP-HPLC method; type: physicochemical
Summary of the method: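 RP-HPLC on C18 column at 25 °C, 1.0 mL/min, UV 288 nm; capacity factors k′ = (tR − t0)/t0 measured at MeOH volume fractions 0.8 to 0.4 in 0.05 steps; log k′w taken as the polycratic capacity factor.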

[11] = Stability in 0.05 M pH 7.4 phosphate buffer containing 0.15 M KCl assessed as unhydrolyzed compound after 4 hrs at 37 degC; type: physicochemical; conditions: read-out: Stability
Summary of the method: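 10 mM acetonitrile stock diluted to 250 μM final in 0.05 M phosphate buffer pH 7.40 with 0.15 M KCl, 37 °C; samples withdrawn at t0 and fixed times, filtered and analysed by HPLC (UV 288 nm) for remaining unhydrolyzed compound.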

[12] = Stability in human plasma assessed as unhydrolyzed compound after 4 hrs at 37 degC by HPLC method; type: ADME, cell-free; conditions: read-out: Stability
Summary of the method: (§2)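 10 mM ACN stock diluted to 250 μM final in preheated 37 °C human serum (lyophilized, reconstituted in water). Incubation stopped at fixed times with ice-cold ACN; remaining parent measured by HPLC; first-order half-life derived.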

[13] = system: Plasma; experiment: Anticoagulant activity in recombinant tissue factor and procoagulant phospholipids-stimulated human citrated plasma assessed as increase in time required to generate first traces of thrombin at 2 to 10 uM by fluorometry based calibrated automated thrombography; type: functional, cell-free; summary of the method: as §1
[14] = system: Plasma; experiment: Anticoagulant activity in recombinant tissue factor and procoagulant phospholipids-stimulated human citrated plasma assessed as increase in time required to generate first traces of thrombin at 10 uM by fluorometry based calibrated automated thrombography; type: functional, cell-free
Summary of the method: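 Pooled citrated human plasma spiked with test compound or vehicle (0.01−10 μM); clotting triggered by low tissue factor, phospholipids and calcium; thrombin generation followed by calibrated automated thrombography, 80 μL plasma preincubated 10 min at 37 °C. Lag-time = time to first traces of thrombin, expressed as percent of vehicle control plasma.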

[15] = Half life in human plasma at 37 degC by HPLC method; type: ADME, cell-free; summary of the method: as §2
[16] = molecular target: T2, Prothrombin; experiment: Inhibition of bovine thrombin assessed as reduction in hydrolysis of chromogenic substrate S-2238 by Lineweaver-Burk analysis
[17] = Homo sapiens, Plasma, read-out: IC50
[18] = Homo sapiens, Plasma, read-out: EC50

Compound	Ki [1] [µM]	Ki [2] [µM]	IC50 [3] [nM]	IC50 [4, 17] [µM]	EC50 [5, 18] [nM]	inhibition [6] [%]	inhibition [7] [%]	solubility [9] [µM]	logKw [10]	remaining at 4 h [11] [%]	Activity [13]	fold change (FC) [14]	other results
Nc1c(OCCCO)cccc1OCc1cc(-c2ccc(Cl)s2)on1	18.3	29.8											
CC1CNc2c(cccc2S(=O)(=O)N[C@@H](CCCNC(=N)N)C(=O)N2CC[C@@H](C)C[C@@H]2C(=O)O)C1 (stereo not given in full) [ARGATROBAN]			1900	2.4	600								
COc1ccccc1NC(=O)C1CCN(C(C)C)CC1						16	0						
Nc1ccccc1OCc1cc(-c2ccc(Cl)s2)on1	11.6	31											
CC(C)N1CCC(C(=O)Nc2ccccc2OCc2cc(-c3ccc(Cl)s3)on2)CC1	0.0006		10000					530 (≈ 244 µg/mL)	3.49	> 90	Active	3	Ki [8]: 0.11 nM; remaining at 4 h [12]: > 90%; IC50 [4]: Not Active; EC50 [5]: Not Active
CC(C)N1CCC(C(=O)Nc2ccccc2OCCCO[C@@H]2[C@@H](O)[C@H](O)[C@@H](CO)O[C@H]2O)CC1						14	28						
CC(C)N1CCC(C(=O)Nc2c(OCCCO[C@@H]3O[C@H](CO)[C@@H](O)[C@H](O)[C@H]3O)cccc2OCc2cc(-c3ccc(Cl)s3)on2)CC1	9e-05	0.1	300	3.4	300			7330 (≈ 5100 µg/mL)	3.07	> 90	Active	15	Ki [8]: 0.87 nM; Ki [16]: 96 nM; remaining at 4 h [12]: > 90%

Second part, led by results:

Ki [1] [µM]	Ki [2] [µM]	IC50 [3] [nM]	IC50 [4, 17] [µM]	EC50 [5, 18] [nM]	inhibition [6] [%]	inhibition [7] [%]	solubility [9] [µM]	logKw [10]	remaining at 4 h [11] [%]	Compound	Activity [13]	fold change (FC) [14]	other results
6.9	133									Nc1c(OCCCO[C@@H]2O[C@H](CO)[C@@H](O)[C@H](O)[C@H]2O)cccc1OCc1cc(-c2ccc(Cl)s2)on1			
					13	16				CC(C)N1CCC(C(=O)Nc2ccccc2)CC1			
0.00025	0.16	1200	10	1800			< 1	5.07	> 90	CC(=O)OC[C@H]1O[C@@H](OCCCOc2cccc(OCc3cc(-c4ccc(Cl)s4)on3)c2NC(=O)C2CCN(C(C)C)CC2)[C@H](OC(C)=O)[C@@H](OC(C)=O)[C@@H]1OC(C)=O	Active	9	half-life [15]: 168 min
